The values below come from the EternaBench riboswitch data.

The data set relates to MS2 coat protein. Briefly: apparent Kd, MS2 coat protein; higher = weaker binding; RNA-MaP array; FMN 200 µM where present. Put shortly: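 Stalled E. coli RNA polymerase transcribed the designs on Illumina sequencing-chip clusters. SNAP-549-labelled MS2 coat protein was titrated from 0.7 or 1.5 nM, doubling to 3 µM, without and then with constant ligand, in 100 mM Tris-HCl pH 7.5, 80 mM KCl, 4 mM MgCl2, BSA, DTT, yeast tRNA and Tween-20. Per-cluster binding curves were fitted to green signal normalised to red-channel RNA signal and control-cluster median Fmax. The apparent Kd is the median of the filtered fits.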

The mark [1] stands for this setting: designed as: ON switch for flavin mononucleotide, no ligand.
[2] abbreviates: ligand present: flavin mononucleotide, designed as: ON switch for flavin mononucleotide.
Setting [3] is: designed as: OFF switch for flavin mononucleotide, no ligand.
Where [4] appears, read: ligand present: flavin mononucleotide, designed as: OFF switch for flavin mononucleotide.

One may read the apparent Kd as a dissociation constant that holds for the conditions of the assay.

In the case of “AGCAUUGCUUAGAAGGGAAAUUUAUAAUUUAAUUCAGGAUAUAGAUACAGUACAACAUGAGGACAUGAGGAUCACCCAUGUAUA”, the “apparent Kd” value is 25.8 nM under setting [1] and 19.3 nM under setting [2].

On to “AUAAAGUGAGGAUAUGUAAAAAUAACGAAAGUUAUAAAUAAACAGAAGGCACAUGAGGAUCACCCAUGUCCAAU”, for which the “apparent Kd” value reads like this: under setting [3], 26.8 nM; under setting [4], 43.1 nM.

Regarding “CCAUCGUGUGUGAGGAUAUGCUGGACCUUGGUUCAGCAGAAGGCACAUGAGGAUCACCCAUGUGAAUACGGUGG”, the “apparent Kd” value by setting is: under setting [3], 18.9 nM; under setting [4], 32.3 nM.

With “CCUGUGUAAGGAUAUGACAAUGGUAUCUUCGGAUACCAUUGUCAGAAGGUACAUGAGGAUCACCCAUGUAACAC”, the “apparent Kd” value under setting [3] came out at 15 nM and the “apparent Kd” value under setting [4] is 30.4 nM.

Regarding “CGAGUACAUGAGGAUCACCCAUGUUAUGAAUUGUCAGGAUAUGGAUAUUGUUGACAUGCGCCAGAAGGGACUUCUG”, the “apparent Kd” value by setting is: under setting [1], 27.5 nM; under setting [2], 20.2 nM.

With “UGUACCGUUGGAACGCGUCGAGUACAUGAGGAUCACCCAUGUCAGGAUAUGUGGCGGAAGGUAGCACAGAAGGGACAUAGAAAA”, the “apparent Kd” value under setting [3] was found to be 30.1 nM and the “apparent Kd” value under setting [4] stood at 86.7 nM.

Regarding “UGUCGGAGCAGAGGAUAUUACAUGAGGAUCACCCAUGUAUAAAAUGGAAGCUGGAAACAGCAAUGUAAGAAGGCUGCUCCGACA”, the “apparent Kd” value under setting [3] was found to be 61.2 nM and the “apparent Kd” value under setting [4] came to 288 nM.

Take “UUACUCAUGUAAGGAUAUGCAGCCGUUUCGGCUGCAGAAGGUACUAUAAUACAUGAGGAUCACCCAUGUCUAUACAAUAAAGAC”: the “apparent Kd” value is 62.9 nM under setting [1] and 26 nM under setting [2].

For the sequence “CCAGCCCGUGCAGGAUAUACAUGAGGAUCACCCAUGUAGGAGAAUCCGCCGGUAGAAGGGUACGGACGGGCGUCUGACGCUUGU”, the “apparent Kd” value by setting is: under setting [3], 5.87 nM; under setting [4], 6.33 nM.

For the sequence “AAGAAAUGGGAGUGAUUUGGUUCCGAGGAUAUAGGCAUCGGUACAUGAGGAUCACCCAUGUUCGACUAGAAGGCGGACGGGUCC”, the “apparent Kd” value by setting is: under setting [1], 169 nM; under setting [2], 20.4 nM.

In the case of “GCCUGCUGGCGAGGAUAUUCUGUGCGGUUCCGGCUCGUGUCUGUUACAUGAGGAUCACCCAUGUGGGAGAAGGUGUCUGCGGCC”, the “apparent Kd” value is, setting by setting: under setting [3], 7.66 nM; under setting [4], 8.34 nM.

For “AGCAUGUAAGGAUAUGCAAGUGGUACGGAUAGUACCAUAAAGCAGAAGGUACAUGAGGAUCACCCAUGUGCUCC”, the “apparent Kd” value amounted to 36.3 nM under setting [3] and 66.7 nM under setting [4].

Turning to “CCGUUACAUGAGGAUCACCCAUGUGAGGAUAUGGUUCGGUACUGUCCUGUCGCGUACUCCAGAAGGCACGUGUC”, the “apparent Kd” value runs as follows: under setting [3], 33.5 nM; under setting [4], 34.8 nM.

With “UCCUCUUUGAAGAAGGCGUGGUUAUGCUAGCCGCGAGGAUAUUCACAUGAGGAUCACCCAUGUGGAUUUCAGUCCGCUCAAAAC”, the “apparent Kd” value under setting [3] worked out at 10.2 nM and the “apparent Kd” value under setting [4] is 22.9 nM.

Turning to “UUGGACGUCGUAGGAUAUGUAGGAUAUUCCUACAUGAGGAUCACCCAUGUUGACAUGUAAGAAGGACAGAAGGACGAUGUCCAU”, the “apparent Kd” value under setting [1] is 208 nM and the “apparent Kd” value under setting [2] is 12.2 nM.

In the case of “ACAGGAAACACAGGAUAUGAGCGAAAUAGAGACAUGAGGAUCACCCAUGUACCGUAGAGAACCGGUCAGAAGGGUGACUCCCGU”, the “apparent Kd” value reads like this: under setting [1], 25.4 nM; under setting [2], 18.9 nM.

“UUUUUCUCAGGAUAUACAUGAGGAUCACCCAUGUAUAUUAGGAAUAAUACAUGGGAAUGUAGAAGGGAGCUCAU”: the “apparent Kd” value runs as follows: under setting [3], 128 nM; under setting [4], 98.4 nM.

With “UUUGUGUCAGGAUAUGAGUAGUAGAACAAUAGUACUACUACUCAGAAGGGACAUGAGGAUCACCCAUGUUCCUC”, the “apparent Kd” value is, setting by setting: under setting [3], 19.3 nM; under setting [4], 88.3 nM.

For the sequence “AUAAGUGAAAGCUAAAGAUUAGCCGAGGAUAUACAUGAGGAUCACCCAUGUAAGGGUCGCCUUCUGUAGAAGGCGGCGGUCUAG”, the “apparent Kd” value under setting [3] came to 40.5 nM and the “apparent Kd” value under setting [4] was 76.5 nM.

On to “CAGCGAUAGCUGAAUGGUACAUGGGAGGAUAUGGGUUGAUACAUGAGGAUCACCCAUGUUUAAUACUAGAAGGCCCAUGUACCU”, for which the “apparent Kd” value came out at 316 nM under setting [1] and 11 nM under setting [2].

Regarding “GGUGUGUCAGGAUAUCAACACACGGCAGCAGCGUUAUGCGUUGAGAAGGGACAUGAGGAUCACCCAUGUGACGG”, the “apparent Kd” value reads like this: under setting [3], 46 nM; under setting [4], 70.9 nM.

“AGCUAGGUAGGAUAUGCGUAAAUGUCGAAAGACGUAUUGGGACAUGAGGAUCACCCAUGUAGAAGGAUCUAGCA”: the “apparent Kd” value by setting is: under setting [3], 39.3 nM; under setting [4], 55.7 nM.

Take “CUGGAUGUCGAGGAUAUGCACCGGCUCGCUGACGCAGAAGGCGACACAUGAGGAUCACCCAUGUCGGUUCGCGA”: the “apparent Kd” value reads like this: under setting [3], 18.6 nM; under setting [4], 42 nM.

As to “GCAGCGUAUGUAGGAUAUCGGUCAGAUUCUGAUCGAGAAGGACAUGAGGAUCACCCAUGUAAAUUACCGACUUUGUCGGGCUGC”, the “apparent Kd” value was 6.73 nM under setting [3] and 8.18 nM under setting [4].

On to “GGCGGUCGGGAGGAUAUUCGGGCUGUUUGGCUUGGAGAAGGCUCGACAUGAGGAUCACCCAUGUUAGUGUUCUU”, for which the “apparent Kd” value is 73.9 nM under setting [3] and 506 nM under setting [4].

For the sequence “UGAAUCAUGCCAUGCGCUGACAUGAGGAUCACCCAUGUGUACAAGGAUAUGUUGGUCGACGAUCGGCAGAAGGUGUAAUGGGAU”, the “apparent Kd” value is, setting by setting: under setting [3], 319 nM; under setting [4], 764 nM.

For the sequence “GCCGGAUUUGUGAGGAUAUACCUAUGGAUACAUAGGUAGAAGGCACAUGAGGAUCACCCAUGUUCCUCACCGGC”, the “apparent Kd” value reads like this: under setting [3], 33 nM; under setting [4], 288 nM.

Take “AAACAUGUCCGAGGAUAUCUGGAAACAUUUUCAAGAGAAGGCGGACAUGAGGAUCACCCAUGUCUCUCCUCAUCAACCACAAAU”: the “apparent Kd” value is, setting by setting: under setting [3], 8.83 nM; under setting [4], 56.2 nM.

For the sequence “AAGACUAGAGGAUAUACAUGAGGAUCACCCAUGUAACUGUCAGAAAACUGACGGAGAUGUAGAAGGCUAGUCAA”, the “apparent Kd” value under setting [3] stood at 17.7 nM and the “apparent Kd” value under setting [4] amounted to 34.7 nM.

With “AAGAAUAGAAAGAUUAAUAUGAAUACAUGAGGAUCACCCAUGUAGGAUAUCGACGUCAAUGACGUCGAGAAGGACAUAAAUAAU”, the “apparent Kd” value under setting [3] came out at 9.7 nM and the “apparent Kd” value under setting [4] came to 9.09 nM.

In the case of “CCCAAACUUGGGCUUGGUGGUGCAUAGGAUAUCCUUGGACAUGAGGAUCACCCAUGUACAACUGUGGAGAAGGGUGCAGGACCU”, the “apparent Kd” value under setting [1] stood at 227 nM and the “apparent Kd” value under setting [2] was 39.6 nM.

On to “CCUUGGAUUGAGGAUAUAUGAACCUUUACGGUUGUAGAAGGCAGGACAUGAGGAUCACCCAUGUGGUGGCGCUC”, for which the “apparent Kd” value worked out at 1280 nM under setting [3] and 1010 nM under setting [4].

“UUAGCAACAUGAGGAUCACCCAUGUAGGAUAUCGCUAUUGUAAUCAUGAAACAUGAUUACAAUAGCGAGAAGGACAUAUGCUAC”: the “apparent Kd” value reads like this: under setting [3], 11.2 nM; under setting [4], 12.1 nM.

As for “GGGUAAAUCGGAGGAUAUCAUGUAAAUACAUGAGGAUCACCCAUGUCGAUGGAGACAUCGGAGAUUGAGAAGGCCGAUGUACCG”, the “apparent Kd” value under setting [1] is 175 nM and the “apparent Kd” value under setting [2] amounted to 9.42 nM.

For “CCAUGGAGUGUGAGGAUAUGCUGGUCCUUGGAUCAGCAGAAGGCACAUGAGGAUCACCCAUGUGAAUACCGUGG”, the “apparent Kd” value amounted to 36.2 nM under setting [3] and 196 nM under setting [4].

On to “GGAUUUACUGAGGAUAUUGCAUCACCCGACUGAUAAGAAGGCAGAACAUGAGGAUCACCCAUGUGGGUCGUCAA”, for which the “apparent Kd” value stood at 21.9 nM under setting [3] and 28.2 nM under setting [4].

“UGAGCAUGAGGAUAUACUUGGCGUGCGUGAGCACGAGGUUUACAUGAGGAUCACCCAUGUAGAAGGCAUGUUCU”: the “apparent Kd” value is, setting by setting: under setting [3], 18.2 nM; under setting [4], 51.6 nM.

In the case of “GAUCCGUCCUAGAAGGCCAUUCAACAUGAGGAUCACCCAUGUGCGAACUGGAGGAUAUAGGUGGGAUAGGCCUAGGGCCCGGUC”, the “apparent Kd” value under setting [1] was 9.38 nM and the “apparent Kd” value under setting [2] turned out to be 6.12 nM.

With “AAAGUGUAAGGAUAUGCUGCUCGUCACUUGCGUGAUGAGUAGCAGAAGGUACAUGAGGAUCACCCAUGUAAAGA”, the “apparent Kd” value by setting is: under setting [3], 32.3 nM; under setting [4], 40.6 nM.

Turning to “UUUUCGCGCGCAGGAUAUCCCAUGUGGUUCACACAUGAGGAUCACCCAUGUUUCACCCAUGUGCGGGAGAAGGGUGCGCGUUUC”, the “apparent Kd” value by setting is: under setting [1], 368 nM; under setting [2], 189 nM.

With “AUCAAUCAUGUAGGAUAUGCGUGGCGAAGCUAUGCAGAAGGACAUGAGGAUCACCCAUGUCUUUCUGUCUGCGUACGGACAGGA”, the “apparent Kd” value is 19.4 nM under setting [3] and 72.9 nM under setting [4].

As to “ACCUUACAUGAGGAUCACCCAUGUUAGGAUAUCUCGCCCGCGCAAACACAGCGCAGGCAGAGAAGGGACGCGGG”, the “apparent Kd” value is 31.8 nM under setting [3] and 32.8 nM under setting [4].

For the sequence “AGUCAUACAGGAUAUACAUGAGGAUCACCCAUGUUUAUCCUAAAAAAGUGAUCCUCAUGUAGAAGGGUAUGACA”, the “apparent Kd” value under setting [3] was 15.2 nM and the “apparent Kd” value under setting [4] was 18.9 nM.

Turning to “UGUCGGAGCAGAGGAUAUUACAUGAGGAUCACCCAUGUAUGGACCAAUAGCUGGAAACAGCAAUGUAAGAAGGCUGCUCCGACA”, the “apparent Kd” value turned out to be 18.3 nM under setting [3] and 215 nM under setting [4].

As for “GUAUCGUGAGGAUAUCUAGACUGACUUAGUACAUGUCAGCUGGAGAAGGCACAUGAGGAUCACCCAUGUGAUUA”, the “apparent Kd” value worked out at 22.6 nM under setting [3] and 73.8 nM under setting [4].

For the sequence “AUAAUUUUAUUUUUCUAUUUCAUCAGAAGGCAUUACAUGAGGAUCACCCAUGUUUUGGAUAGUAAUGAGGAUAUGAUAUGGUUA”, the “apparent Kd” value is, setting by setting: under setting [3], 10.2 nM; under setting [4], 18.6 nM.

Regarding “CGAAGCCAAGGAUAUACAUGAGGAUCACCCAUGUGUUCCAGGCAAGCACAGCAGCGACGUAGAAGGUGGCUUCA”, the “apparent Kd” value under setting [3] is 17.6 nM and the “apparent Kd” value under setting [4] was determined as 41.7 nM.

In the case of “GUAGCAUACCGAGGAUAUCUAUAUAAUAAACAAACAUGAGGAUCACCCAUGUGGCGAAAGCCAAGGGAGAAGGCGGAAUGCUAC”, the “apparent Kd” value stood at 35.6 nM under setting [1] and 22.1 nM under setting [2].
